Bioassay records: PubChem BioAssay, several laboratories
TDP2 absorb: TDP2 (human) inhibition, absorbance primary screen; inhibition, % at 12.8 µM; recombinant TDP2, T5PNP hydrolysis, p-nitrophenol absorbance 415 nm; 370,000 compounds, 0.34% hits; O95551; AID 720702;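 active = inhibition above the mean of all tested compounds plus 3 SD, set per campaign, cut at about 25% in these data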;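 note: 0% = DMSO with enzyme and 100% = buffer with substrate but no TDP2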
Target sequence (O95551 whole entry, looked up): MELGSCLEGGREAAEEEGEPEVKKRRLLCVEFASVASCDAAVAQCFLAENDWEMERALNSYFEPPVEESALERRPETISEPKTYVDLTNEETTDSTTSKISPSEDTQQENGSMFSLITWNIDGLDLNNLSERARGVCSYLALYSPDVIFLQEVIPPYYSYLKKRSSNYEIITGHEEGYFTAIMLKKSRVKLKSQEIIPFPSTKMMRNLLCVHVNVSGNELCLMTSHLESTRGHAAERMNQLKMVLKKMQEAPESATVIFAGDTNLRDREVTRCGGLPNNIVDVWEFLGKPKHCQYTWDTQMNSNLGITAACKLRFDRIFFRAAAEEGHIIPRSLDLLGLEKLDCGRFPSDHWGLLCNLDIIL
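System – recombinant human TDP2 · Quantity – TDP2 enzyme at 120 nM final · Doses – single concentration, 12.8 µM nominal, with 1% DMSO · Incubation – 2 h at 37 °C · Measured by – epi absorbance of p-nitrophenol freed from T5PNP by hydrolysis · Read-out – % inhibition relative to enzyme-containing and enzyme-free wells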
NSD2 HMT inh: NSD2 (human) methyltransferase inhibition. NSD2 peptide methylation, AlphaScreen, 120 min. 310,000 compounds, 0.54% hits. inhibition, % at 12.5 µM. O96028; in the data active = inhibition above about 50%
UHRF1 binding: human UHRF1 methylated DNA binding inhibitors; inhibition, % at 4.4 µM; Q96T88; UHRF1 binding to methylated oligo, TR-FRET; 370,000 compounds, 0.75% hits; in the data active = inhibition above about 21%;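 note: UHRF1 SRA domain binding a hemimethylated CpG hairpin DNA probe; 0% = median of test compound wells and 100% = reference inhibitor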
MBD2 inh: MBD2-methylated oligo binding inhibition | Q9UBB5 | TR-FRET, MBD2 binding to methylated oligonucleotide | inhibition, % at 4.4 µM | 370,000 compounds, 0.31% hits | AID 686964; in the data active = inhibition above about 13%
LEDGF integ inh: blocks HIV-1 LEDGF/p75-dependent DNA integration; TR-FRET IN-LEDGF/p75 DNA integration, Eu/Cy5; inhibition, % at 3.7 µM; 370,000 compounds, 0.64% hits;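 active = inhibition above the screen-wide mean plus 3 SD, cut at about 13% in these data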;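 note: signal is the Cy5 over europium emission ratio at 671 and 618 nm; 0% = plate median of compound wells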
Casp6 inh: caspase-6 (human) enzyme inhibition; P55212; purified caspase-6, Z-VEID-R110 cleavage fluorescence; inhibition, % at 12.5 µM; 350,000 compounds, 0.53% hits; AID 686996;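 active = mean inhibition across replicates at least about 35%, with every replicate also reaching that limit, limit read from the data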;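 note: 0% = median of neutral control wells and 100% = no fluorescence left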
Target sequence (P55212 24-179 limits assumed): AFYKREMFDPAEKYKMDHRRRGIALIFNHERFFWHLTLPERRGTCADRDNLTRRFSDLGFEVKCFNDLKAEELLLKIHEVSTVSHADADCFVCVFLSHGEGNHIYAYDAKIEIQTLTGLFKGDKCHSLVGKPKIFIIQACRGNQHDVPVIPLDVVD
Target sequence (P55212 194-293 limits assumed): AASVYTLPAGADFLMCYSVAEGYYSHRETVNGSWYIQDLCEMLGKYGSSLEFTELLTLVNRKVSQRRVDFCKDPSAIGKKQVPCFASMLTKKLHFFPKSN
IN multimer act: HIV-1 integrase multimerization activation, counter-screen | TR-FRET HIV-1 integrase multimerization, biochemical | shares compounds with LEDGF integ inh | 2,000 compounds, 17% hits | activation, % at 7.7 µM; in the data active = activation above about 8.9%
TRFRET interf: optically interferes with TR-FRET readout in LEDGF counter-screen; shares compounds with LEDGF integ inh; TR-FRET optical interference counterscreen, HIV-1 IN multimerization; inhibition, % at 7.7 µM; 2,000 tested, under 10 active; AID 1053135;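 active = inhibition above the mean over all tested compounds plus 3 SD, which no compound reached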;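 note: 0% = integrase with antibodies and DMSO and 100% = antibodies without integrase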
LEDGF integ conf: LEDGF/p75-dependent HIV-1 integration inhibition, confirmation; 2,000 compounds, 36% hits; shares compounds with LEDGF integ inh; TR-FRET LEDGF/p75-dependent HIV-1 integration, biochemical; AID 1053136; inhibition, % at 3.7 µM; in the data active = inhibition above about 14%
* marks the source's active call; other numbers are inactive results; . = not tested or not shown. This is a sample that favours compounds with a hit; in the whole collection about 1.8% have one here.

SMILES	TDP2 absorb	NSD2 HMT inh	UHRF1 binding	MBD2 inh	LEDGF integ inh	Casp6 inh	IN multimer act	TRFRET interf	LEDGF integ conf
CCC(=O)N1[C@H](CO)[C@H](c2ccc(-c3cccc(OC)c3)cc2)[C@H]1CNC(C)=O	.	.	.	.	.	-0.2	.	.	.
O=C(CSc1ccccc1)Nc1cccc(NC(=O)c2ccco2)c1	-4.9	.	-0.3	6.3	16.4*	2.0	0.9	-4.7	-8.8
C[C@H](O)C#Cc1ccc2c(c1)O[C@H](CN(C)C(=O)CN(C)C)[C@H](C)CN([C@H](C)CO)S2(=O)=O	.	.	.	.	.	2.4	.	.	.
Cc1ccc(-c2ccc(=O)n(CC(=O)NCCCN3CCCCC3C)n2)cc1 (stereo not drawn)	-13.7	-1.3	0.7	2.2	24.2*	.	0.1	-0.6	-2.4
Cc1ccc(NC(=O)Nc2cccs2)c(Cl)c1	-21.0	7.8	4.0	2.2	-2.9	.	.	.	.
Nc1nc(SCC(=O)N2N=C3/C(=C/c4ccco4)CCCC3C2c2ccco2)n[nH]1 (stereo not drawn)	9.1	6.0	-3.3	0.9	17.6*	.	0.8	-3.8	6.3
CCc1cccc(OCCn2nc(C(=O)O)c3ccccc3c2=O)c1	-3.5	-1.2	1.6	2.8	-2.7	3.4	.	.	.
CO[C@H]1CN(C)C(=O)c2cc(NS(=O)(=O)c3ccc(C)cc3)ccc2OC[C@@H](C)N(Cc2nccs2)C[C@H]1C	.	.	.	.	.	-0.9	.	.	.
COCCN(CCOC)Cc1c(O)ccc2c1O/C(=C\c1ccco1)C2=O	9.3	2.3	25.2*	1.6	41.1*	7.5	23.8*	-84.2	22.3*
Cc1ccc(NC(=O)CSc2nnc(-c3ccco3)c(-c3ccco3)n2)cc1	20.2	-22.4	7.9	-0.2	24.9*	.	2.4	-12.2	28.4*
O=C(CN1CCOCC1)NCC[C@H]1CC[C@H](NC(=O)Nc2ccc(C(F)(F)F)cc2)[C@H](CO)O1	.	.	.	.	.	-4.5	.	.	.
O=C1CC(c2ccc(O)c(O)c2)Oc2cc(O)cc(O)c21 (stereo not drawn)	1.5	.	0.8	0.3	13.5*	14.2	2.6	-12.9	23.1*
COc1ccc2c(c1)NC1(O)c3ccccc3C(=O)C21O (stereo not drawn)	-14.3	0.3	-2.4	2.1	0.2	.	.	.	.
Cc1ccc(/C=c2\s/c(=C(/C#N)C(=O)N3CCCC3)n(Cc3ccco3)c2=O)s1	-7.7	-0.3	5.0	-2.3	14.1*	14.4	1.3	-6.7	0.9
COC(=O)c1cc(NS(=O)(=O)c2ccc(N3CCOCC3)c(N)c2)cc(C(=O)OC)c1	0.3	2.6	2.4	3.3	14.4*	-0.2	0.3	-1.5	-5.9
C=CCON1C(=O)C(=O)N(OCC=C)[C@H]2CCCC[C@H]21	-6.7	.	2.4	1.9	81.0*	1.7	5.1	-25.7	0.1
COCC(=O)N1C[C@H](C)[C@H](OC)CN(C)C(=O)c2cc(NC(=O)c3ccccc3)ccc2OC[C@@H]1C	.	.	.	.	.	0.7	.	.	.
O=C(/C=C/c1ccc(Cl)c(Cl)c1)NC1=NCCS1	-5.6	12.0	4.6	8.9	28.5*	-3.8	0.7	-3.4	6.3
CCOC(=O)c1c(NC(=O)c2ccco2)sc2c1CCCCC2	-2.7	-1.8	-0.8	-1.2	2.5	.	.	.	.
O=C(NC1CCCCC1)N[C@@H]1CC[C@@H](CCNS(=O)(=O)c2ccccc2)O[C@@H]1CO	.	.	.	.	.	-23.3	.	.	.
N#CC1=C2SCN(c3ccccc3)CN2C(=O)CC1c1cccs1 (stereo not drawn)	10.8	0.1	-9.3	2.5	0.5	.	.	.	.
CCOC(=O)c1c(NC(=O)CSc2nnc(CNC(=O)c3ccco3)n2C)sc2c1CCC2	-19.1	5.2	3.9	-5.3	59.7*	10.6	-0.6	3.0	-2.8
O=C(N[C@H]1CC[C@H](CCNC(=O)c2ccccc2F)O[C@@H]1CO)c1cnccn1	.	.	.	.	.	1.4	.	.	.
CC(C)c1ccc(/C=C/C(=O)NCCCc2ccccc2)cc1	-16.0	-0.6	-3.6	-2.1	75.7*	.	2.9	-14.7	-1.1
CCn1c(=O)c(C(=O)CN2CCN(S(=O)(=O)c3cc(C)ccc3C)CC2)c(N)n(Cc2ccccc2)c1=O	10.1	-1.7	-2.4	-0.1	49.8*	0.8	1.1	-5.5	-5.1
SMILES	TDP2 absorb	NSD2 HMT inh	UHRF1 binding	MBD2 inh	LEDGF integ inh	Casp6 inh	IN multimer act	TRFRET interf	LEDGF integ conf
C[C@@H]1CN([C@@H](C)CO)C(=O)c2cc(C#CC3(O)CCCC3)cnc2O[C@@H]1CN(C)C(=O)C1CCOCC1	.	.	.	.	.	-0.5	.	.	.
OC[C@H]1[C@H](c2ccc(-c3ccc(F)cc3)cc2)[C@H]2CN(Cc3cccnc3)CCCCN21	.	.	.	.	.	-0.7	.	.	.
O/N=C/c1cc(Br)ccc1OCc1ccccc1F	-7.6	0.0	9.9	0.3	1.2	.	.	.	.
Cc1cccn2c(=O)c(/C=C(\C#N)S(=O)(=O)c3ccccc3)c(N3CCC(C(N)=O)CC3)nc12	0.1	0.5	-2.1	1.7	1.2	.	.	.	.
C[C@@H]1CN([C@H](C)CO)C(=O)c2cc(-c3ccccc3F)cnc2O[C@@H]1CN(C)C(=O)C1CC1	.	.	.	.	.	-1.9	.	.	.
COc1ccc(CCCc2n[nH]c(=S)o2)cc1C	-5.9	0.6	-2.9	0.5	6.7	-5.2	.	.	.
O=C(NCc1n[nH]c(=S)n1-c1ccccc1)c1ccco1	7.0	2.3	1.2	7.6	14.9*	.	-0.4	2.2	-7.9
Fc1ccccc1N1CCN(C2CCCN(Cc3ccccc3C(F)(F)F)C2)CC1 (stereo not drawn)	-22.8	3.7	0.1	-2.6	16.1*	-1.2	0.1	-0.4	2.3
Cc1ccccc1C(=O)c1c[nH]c(C(=O)NCCc2ccccn2)c1	8.2	-4.9	0.6	3.8	22.2*	-3.4	0.9	-4.3	-2.0
COc1ccc(/C=C/C(=O)NCCCc2ccccc2)cc1	9.3	0.1	1.6	2.9	-0.3	.	.	.	.
COc1ccc(CCC(=O)NCCOc2ccc(C)cc2)cc1	1.8	-5.1	1.7	-4.9	0.3	5.7	.	.	.
COc1ccc(S(=O)(=O)Nc2ccc3c(c2)CC(=O)N([C@@H](C)CO)C[C@@H](C)[C@H](CN(C)C(=O)Nc2cccc4ccccc24)O3)cc1	.	.	.	.	.	-1.0	.	.	.
NNC(=O)c1oc2nc(-c3ccco3)cc(-c3ccco3)c2c1N	3.0	0.7	10.7	8.3	63.5*	-0.7	10.9*	-55.1	10.9
C[C@@H]1CCCCO[C@H](CN(C)S(=O)(=O)c2ccc(F)cc2)[C@@H](C)CN([C@@H](C)CO)C(=O)c2cc(NC(=O)Nc3ccc(C(F)(F)F)cc3)ccc2O1	.	.	.	.	.	0.4	.	.	.
